# Experimental data: PubChem BioAssay
# Calls of active or inactive are those of the source. Unless noted, how the calls were made is not given here.
# How the values were obtained:
# [1] = target: Pantothenate synthetase (Mycobacterium tuberculosis (strain ATCC 25618 / H37Rv)) (UniProt P9WIL5); assay: Coupled enzyme confirmation of inhibitors against recombinant Mtb PanC (AID 375); conditions: coupled enzyme assay; at 10 µM, stronger effect = higher value;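 further: 0% = full reaction with vehicle and 100% = no enzyme background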
# Chain of Pantothenate synthetase (Mycobacterium tuberculosis (strain ATCC 25618 / H37Rv)) (P9WIL5 whole entry, looked up): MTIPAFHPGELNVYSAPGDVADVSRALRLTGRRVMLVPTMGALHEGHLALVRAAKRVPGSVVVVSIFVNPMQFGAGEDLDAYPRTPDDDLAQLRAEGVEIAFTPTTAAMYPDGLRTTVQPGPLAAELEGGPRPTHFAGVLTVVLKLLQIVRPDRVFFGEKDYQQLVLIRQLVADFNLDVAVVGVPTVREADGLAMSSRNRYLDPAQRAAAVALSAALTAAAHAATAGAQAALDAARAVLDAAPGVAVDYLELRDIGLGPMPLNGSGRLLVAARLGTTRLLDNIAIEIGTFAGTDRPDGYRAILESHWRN
# [2] = Her2 expression decrease, cell viability multiplex – SKBR3 breast tumor cells, AlphaScreen, ATP viability, primary screen (AID 461;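 active means Her2 level under about 52% in both replicate screens, with viability over 70% of control, limit read from the data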;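 on Her2 level: lower value means less Her2 protein in the cells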;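 on viability: percent of carrier control wells set as 100% viability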); conditions: SKBR3 Her2 protein level, 18-24 h, measured here: SKBR3 viability, ATP luminescence, at 10 µM
# [3] = target: Receptor tyrosine-protein kinase erbB-2 (Homo sapiens) (UniProt P04626); assay: as above; conditions: 18-24 h, at 10 µM, stronger effect = lower value
# Chain of Receptor tyrosine-protein kinase erbB-2 (Homo sapiens) (P04626 whole entry, looked up): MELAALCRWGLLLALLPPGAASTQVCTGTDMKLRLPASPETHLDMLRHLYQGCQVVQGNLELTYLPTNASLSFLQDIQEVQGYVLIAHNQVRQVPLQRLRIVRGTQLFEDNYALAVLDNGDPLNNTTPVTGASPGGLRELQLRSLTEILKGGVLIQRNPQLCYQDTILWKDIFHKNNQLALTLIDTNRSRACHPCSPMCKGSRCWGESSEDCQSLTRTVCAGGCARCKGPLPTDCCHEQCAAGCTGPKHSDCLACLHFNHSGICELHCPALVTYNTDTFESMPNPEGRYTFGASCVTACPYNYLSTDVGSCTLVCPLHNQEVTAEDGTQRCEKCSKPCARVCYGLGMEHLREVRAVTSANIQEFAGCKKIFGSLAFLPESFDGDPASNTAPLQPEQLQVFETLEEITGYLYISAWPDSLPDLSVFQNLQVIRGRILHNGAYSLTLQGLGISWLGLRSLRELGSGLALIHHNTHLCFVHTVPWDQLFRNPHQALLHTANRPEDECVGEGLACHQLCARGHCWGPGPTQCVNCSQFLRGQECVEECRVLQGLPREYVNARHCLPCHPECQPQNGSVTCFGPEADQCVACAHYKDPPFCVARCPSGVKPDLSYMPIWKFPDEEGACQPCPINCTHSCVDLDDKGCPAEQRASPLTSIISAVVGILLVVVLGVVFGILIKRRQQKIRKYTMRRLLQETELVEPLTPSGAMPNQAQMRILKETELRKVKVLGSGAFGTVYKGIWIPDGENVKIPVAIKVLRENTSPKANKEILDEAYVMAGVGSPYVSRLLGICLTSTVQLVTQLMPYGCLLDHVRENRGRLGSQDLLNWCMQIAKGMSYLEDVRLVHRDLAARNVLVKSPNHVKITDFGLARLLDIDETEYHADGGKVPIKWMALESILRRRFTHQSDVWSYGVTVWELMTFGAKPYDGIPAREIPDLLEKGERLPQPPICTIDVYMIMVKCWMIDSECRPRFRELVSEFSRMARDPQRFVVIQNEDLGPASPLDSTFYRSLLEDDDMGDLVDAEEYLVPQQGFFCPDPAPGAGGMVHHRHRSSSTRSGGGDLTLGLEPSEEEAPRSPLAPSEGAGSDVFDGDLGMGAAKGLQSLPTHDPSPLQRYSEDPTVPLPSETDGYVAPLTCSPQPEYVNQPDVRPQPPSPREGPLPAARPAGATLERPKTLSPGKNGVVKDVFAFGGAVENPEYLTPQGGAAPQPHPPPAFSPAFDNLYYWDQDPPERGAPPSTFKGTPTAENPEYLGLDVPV
# [4] = reduced viability of SK-BR-3 breast cancer cells – cell-based, 24 h, human, pilot screen (AID 572;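 active means viability at or below 10% of carrier control in both of two separate runs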;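 further: compound exposure lasted between 18 and 24 h rather than exactly 24 h; 100% = carrier-treated control wells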); conditions: SK-BR-3 viability, CellTiter-Glo luminescence, at 10 µM, stronger effect = lower value
# [5] = HUVEC growth inhibition – cell-based, human, primary screen (AID 575;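 active means viability at or below 30% in both replicate assays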;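 further: 100% = median of untreated cell wells with 0.1% DMSO on each plate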); conditions: HUVEC proliferation, CellTiter-Glo luminescence, 72 h; at 10 µM; stronger effect = lower value
# Summary of the method: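 Test system: primary human umbilical vein endothelial cells; medium: endothelial basal medium with 2% FBS plus growth supplements; dosing: 10 µM compound only; times: 72 h treatment at 37 °C; signal: CTG luminescence; read-out: % viability relative to median vehicle-well signal on each plate; control set: vehicle and MePR control wells; plate: 384-well, collagen-coated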
# [6] = H69AR cell proliferation blockers – human, duplicate replicates, primary screen (AID 580;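 active means viability at or under a set limit in both replicates, limit being median viability minus 3 SD, cut at about 48% in these data, passing the limit was not always enough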;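 further: 100% = mean luminescence of untreated wells and 0% = no signal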); conditions: H69AR lung tumor cells viability, ATP luminescence, 72 h; at 10 µM; stronger effect = lower value
# [7] = MRP1 drug-resistance reversers in H69AR cells – cell-based, doxorubicin co-treatment, pilot screen (AID 601;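 active means viability loss from added drug above about 55%, and viability with drug at most 40%, in both replicates, limit read from the data, passing the limit was not always enough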); conditions: CellTiter-Glo, 72 h, at 10 µM; for differential viability (reversal): stronger effect = higher value
# [8] = H69AR cells + 2 uM doxorubicin, measured here: viability with 2 uM doxorubicin, stronger effect = lower value
# [9] = H69AR cells, compound alone cytotoxicity
compound,measurement,setting,value
COc1cc2c(cc1OC)-c1nnc(C)n1C1(CCCC1)C2,inhibition,[1],0% (inactive)
CC[N+](C)(CC)CCOC(=O)C(O)(c1ccccc1)C1CCCCC1 (stereo unspecified),inhibition,[1],0% (inactive)
CCOc1ccc(Cl)cc1S(=O)(=O)N1CCCC1,inhibition,[1],0% (inactive)
CCn1ncc(C2=NOC(C(=O)N3CCC(C(N)=O)CC3)C2)c1C (stereo unspecified),inhibition,[1],0% (inactive)
O=C(CSc1nnnn1C1CCCC1)N1CCN(C(=O)c2ccco2)CC1,inhibition,[1],0% (inactive)
COc1cccc(OC)c1C(=O)N1CCN(S(=O)(=O)c2ccccc2)CC1,inhibition,[1],0% (inactive)
CCOC(=O)C1CCN(Cc2c(O)ccc3ccccc23)CC1,inhibition,[1],1% (inactive)
O=C(NCc1ccco1)C1(S(=O)(=O)c2ccc(Cl)cc2)CC1,inhibition,[1],0% (inactive)
O=C(NO)c1ccccc1O,inhibition,[1],0% (inactive)
CCCCCn1c(CN2CCN(C(=O)OCC)CC2)nc2c1c(=O)[nH]c(=O)n2C,inhibition,[1],3% (inactive)
Cc1ccc(CNC(=O)c2coc(=O)c3ccccc23)o1,inhibition,[1],0% (inactive)
CCOC(=O)N1CCC(c2cc(=O)n3[nH]cc(C(=O)OC)c3n2)CC1,inhibition,[1],0% (inactive)
O=C(COc1ccccc1Cl)N1CCCC1,inhibition,[1],2% (inactive)
CCCCNC(=O)C(C#N)c1nc2ccccc2nc1N1CCCC1 (stereo unspecified),inhibition,[1],0% (inactive)
COc1ccccc1N(CC(=O)Nc1cccnc1)S(C)(=O)=O,inhibition,[1],5% (inactive)
COC(=O)c1cccc(S(=O)(=O)N2CCC(C)CC2)c1,inhibition,[1],3% (inactive)
Cc1cc(C)n(CCCNC(=O)c2ccc(S(=O)(=O)NCc3ccco3)cc2)n1,inhibition,[1],3% (inactive)
O=C(Cn1nnc(-c2ccccc2)n1)Nc1ccccc1N1CCOCC1,inhibition,[1],0% (inactive)
CCN(CCNC(=O)C1CCN(S(=O)(=O)c2cccc3cccnc23)CC1)c1ccccc1,inhibition,[1],1% (inactive)
CN(Cc1ccccc1)C(=O)c1ccc2c(c1)OCO2,inhibition,[1],0% (inactive)
Cc1ccsc1C1C2=C(CCCC2=O)Nc2ncnn21 (stereo unspecified),inhibition,[1],0% (inactive)
COc1ccc(C2CC(c3ccc(OC)cc3)n3nc(N)nc3N2)cc1 (stereo unspecified),inhibition,[1],0% (inactive)
COc1ccc(N2CCN(C(=O)C(OC(C)=O)c3ccccc3)CC2)cc1 (stereo unspecified),inhibition,[1],3% (inactive)
C[C@]12CC[C@@H]3c4ccc(O)cc4CC[C@H]3[C@@H]1CCC2=O,inhibition,[1],6% (inactive)
CN(Cc1cccs1)CC(O)COCc1ccco1 (stereo unspecified),inhibition,[1],0% (inactive)
Clc1ccc(OCc2nc(-c3ccccn3)no2)c(Br)c1,inhibition,[1],0% (inactive)
Cc1ccnc(NC(=O)CCC(=O)N(CC(=O)NC(C)(C)C)C2CCCC2)c1,inhibition,[1],0% (inactive)
COc1cc(C(=O)N(C)c2nnc(-c3cccnc3)s2)cc(OC)c1OC,inhibition,[1],0% (inactive)
Cc1ccc(N=Cc2ccc(O)cc2O)cc1F,inhibition,[1],0% (inactive)
CS(=O)(=O)N(Cc1ccccc1)c1ccc(C(=O)N2CCOCC2)cc1,inhibition,[1],0% (inactive)
CCCCn1cnc2c(cnn2-c2ccc(Cl)cc2)c1=O,inhibition,[1],6% (inactive)
COc1ccc(OC)c(C(O)C(C)N)c1 (stereo unspecified),inhibition,[1],0% (inactive)
same,viability,[2],104%
same,Her2 level,[3],118% (inactive)
same,viability,[4],104% (inactive)
same,viability,[5],108% (inactive)
same,viability,[6],98.1% (inactive)
same,differential viability (reversal),[7]; H69AR cells + 2 uM doxorubicin,-7.17% (inactive)
same,viability,[7]; [8],105%
same,viability,[7]; [9],98.1%
O=S(=O)(c1ccc2c(c1)OCCO2)N1CCC(n2nnc3cc(F)ccc32)CC1,inhibition,[1],1% (inactive)
CC(=O)NC(CCS(C)(=O)=O)C(=O)Nc1cccc2ccccc12 (stereo unspecified),inhibition,[1],0% (inactive)
Cc1ccc(S(=O)(=O)N2CCOCC2)cc1C(=O)OCC(=O)N1CCc2ccccc2C1,inhibition,[1],0% (inactive)
CCC(C(=O)N1CCc2cc(OC)c(OC)cc2C1)c1ccccc1 (stereo unspecified),inhibition,[1],0% (inactive)
COc1ccc(CNc2oc(-c3ccccc3)nc2C#N)cc1,inhibition,[1],5% (inactive)
CC(=O)Nc1ccc(NS(=O)(=O)C(F)(F)F)cc1,inhibition,[1],0% (inactive)
O=C(c1cccnc1)N1CCc2ccccc21,inhibition,[1],3% (inactive)
O=C(CCCN1CCC2(CC1)C(=O)NCN2c1ccccc1)c1ccc(F)cc1,inhibition,[1],1% (inactive)
same,viability,[2],98%
same,Her2 level,[3],65% (inactive)
same,viability,[4],98% (inactive)
same,viability,[5],96.2% (inactive)
same,viability,[6],87.8% (inactive)
same,differential viability (reversal),[7]; H69AR cells + 2 uM doxorubicin,-9.21% (inactive)
same,viability,[7]; [8],97%
same,viability,[7]; [9],87.8%
Cc1csc(NC(=O)c2ccoc2C)n1,inhibition,[1],0% (inactive)
O=C1c2ccccc2C(O)(Cc2ccccc2)N1Cc1ccco1 (stereo unspecified),inhibition,[1],2% (inactive)
CCCN1CCN(CCCNC(=O)C2CCCN(c3nc4ccc(OCC)cc4s3)C2)CC1 (stereo unspecified),inhibition,[1],1% (inactive)
O=C(c1csc2ccccc12)n1cccn1,inhibition,[1],0% (inactive)
CC(=O)N1C(=O)N(C)C2C1N(C(C)=O)C(=O)N2C (stereo unspecified),inhibition,[1],1% (inactive)
